# Results published in ChEMBL document CHEMBL2040734, “Benzothiazoles: search for anticancer agents” (2012).
# What was measured:
# Format in all cases: functional
# HCT-15 = assay: Cytotoxicity against human HCT15 cells assessed as cell growth at 0.01 uM after 48 hrs by sulforhodamine B assay; conditions: HCT-15, 48 h, read-out: Activity
# Summary of the method: (§1)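 Five-dose NCI panel run at 0.01, 0.1, 1, 10 and 100 µM. Cells were in RPMI 1640 with 5% FBS and 2 mM L-glutamine, seeded at 5000–40,000 cells/well and pre-incubated 24 h. Drug was diluted from a DMSO stock into medium with 50 µg/ml gentamicin. Exposure was 48 h at 37 °C, 5% CO2. Cells were fixed with cold TCA and stained with 0.4% SRB, read at 515 nm. Percent growth came from time-zero, control and test absorbances.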
# BT-549 = assay: Cytotoxicity against human BT549 cells assessed as cell growth at 1 uM after 48 hrs by sulforhodamine B assay; conditions: BT-549, 48 h, read-out: Activity
# Summary of the method: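 NCI-60 five-dose screen. Cells were grown in RPMI 1640 with 5% FBS and 2 mM L-glutamine and preincubated 24 h. Compound (DMSO stock) was tested at 0.01, 0.1, 1, 10 and 100 µM for 48 h at 37 °C. Cells were fixed in situ with cold TCA (final 10%) and stained with 0.4% SRB. A515 was read, and percent growth was calculated against time-zero and control plates.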
# Malme-3M [1] = assay: Cytotoxicity against human MALME-3M cells assessed as cell growth at 0.01 uM after 48 hrs by sulforhodamine B assay; conditions: read-out: Activity
# NCI-H23 = assay: Cytotoxicity against human NCI-H23 cells assessed as cell growth at 10 uM after 48 hrs by sulforhodamine B assay; conditions: NCI-H23, 48 h, read-out: Activity
# SK-MEL-2 [2] = assay: Cytotoxicity against human SK-MEL-2 cells assessed as cell growth at 100 uM after 48 hrs by sulforhodamine B assay; conditions: SK-MEL-2, 48 h, read-out: Activity
# OVCAR-4 [3] = assay: Cytotoxicity against human OVCAR4 cells assessed as cell growth at 0.1 uM after 48 hrs by sulforhodamine B assay; conditions: OVCAR-4, 48 h, read-out: Activity
# KM12 [4] = assay: Cytotoxicity against human KM12 cells assessed as cell growth at 100 uM after 48 hrs by sulforhodamine B assay; conditions: KM12, 48 h, read-out: Activity
# UACC-257 = assay: Cytotoxicity against human UACC257 cells assessed as cell growth at 10 uM after 48 hrs by sulforhodamine B assay; conditions: UACC-257, 48 h, read-out: Activity
# NCI-H522 [5] = assay: Cytotoxicity against human NCI-H522 cells assessed as cell growth at 1 uM after 48 hrs by sulforhodamine B assay; conditions: NCI-H522, 48 h, read-out: Activity
# HL-60(TB) = assay: Cytotoxicity against human HL-60(TB) cells assessed as cell growth at 10 uM after 48 hrs by sulforhodamine B assay; conditions: HL-60, 48 h, read-out: Activity
# Summary of the method: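 NCI five-dose screen on the HL-60(TB) leukaemia line, grown in RPMI 1640 with 5% FBS and 2 mM L-glutamine and plated for 24 h before dosing. DMSO stocks were diluted in medium. Cells were exposed 48 h at 37 °C, then settled cells were fixed in 16% TCA (final) and stained with SRB, absorbance 515 nm. Percent growth = (Ti−Tz)/(C−Tz)×100, or (Ti−Tz)/Tz×100 when Ti<Tz.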
# SK-MEL-2 [6] = assay: Cytotoxicity against human SK-MEL-2 cells assessed as cell growth at 1 uM after 48 hrs by sulforhodamine B assay; conditions: SK-MEL-2, 48 h, read-out: Activity
# HT-29 = assay: Cytotoxicity against human HT-29 cells assessed as cell growth at 10 uM after 48 hrs by sulforhodamine B assay; conditions: HT-29, 48 h, read-out: Activity; summary of the method: as §1
# SNB-75 [7] = assay: Cytotoxicity against human SNB75 cells assessed as cell growth at 1 uM after 48 hrs by sulforhodamine B assay; conditions: SNB-75, 48 h, read-out: Activity
# NCI-H522 [8] = assay: Growth inhibition of human NCI-H522 cells after 48 hrs by sulforhodamine B assay; conditions: NCI-H522, 48 h
# Summary of the method: (§2)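 Adherent NCI-60 lines were grown in RPMI 1640 with 5% FBS and 2 mM L-glutamine, plated at 5000–40,000 cells/well and preincubated 24 h. They were then exposed to five concentrations (0.01–100 µM, from a DMSO stock) for 48 h at 37 °C, 5% CO2. Cells were fixed with cold TCA (10% final, 60 min, 4 °C) and stained with 0.4% SRB. Dye was solubilized in 10 mM Tris base and A515 read. GI50 was derived from time-zero, control and treated absorbances.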
# NCI-H522 [9] = assay: Cytotoxicity against human NCI-H522 cells assessed as cell growth at 0.1 uM after 48 hrs by sulforhodamine B assay; conditions: NCI-H522, 48 h, read-out: Activity
# SW-620 = assay: Growth inhibition of human SW620 cells after 48 hrs by sulforhodamine B assay; conditions: SW-620, 48 h; for CC50: read-out: LC50 (the source's name); summary of the method: as §2
# KM12 [10] = assay: Cytotoxicity against human KM12 cells assessed as cell growth at 1 uM after 48 hrs by sulforhodamine B assay; conditions: KM12, 48 h, read-out: Activity
# NCI-H460 = assay: Cytotoxicity against human NCI-H460 cells assessed as cell growth at 0.1 uM after 48 hrs by sulforhodamine B assay; conditions: NCI-H460, 48 h, read-out: Activity
# ACHN = assay: Growth inhibition of human ACHN cells after 48 hrs by sulforhodamine B assay; conditions: for CC50: read-out: LC50 (the source's name)
# Summary of the method: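 Cells were in RPMI 1640 with 5% FBS and pre-incubated 24 h. Read-out was TCA fixation, SRB staining and absorbance at 515 nm. GI50 was the concentration where [(Ti−Tz)/(C−Tz)]×100 = 50, taken from log concentration vs % growth curves. It is given as ">" the top concentration when not reached.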
# LOX IMVI = assay: Cytotoxicity against human LOXIMVI cells assessed as cell growth at 0.01 uM after 48 hrs by sulforhodamine B assay; conditions: read-out: Activity
# OVCAR-4 [11] = assay: Cytotoxicity against human OVCAR4 cells assessed as cell growth at 10 uM after 48 hrs by sulforhodamine B assay; conditions: OVCAR-4, 48 h, read-out: Activity
# SNB-75 [12] = assay: Cytotoxicity against human SNB75 cells assessed as cell growth at 0.01 uM after 48 hrs by sulforhodamine B assay; conditions: SNB-75, 48 h, read-out: Activity
# TK-10 = assay: Cytotoxicity against human TK10 cells assessed as cell growth at 1 uM after 48 hrs by sulforhodamine B assay; conditions: TK-10, 48 h, read-out: Activity
# Malme-3M [13] = assay: Cytotoxicity against human MALME-3M cells assessed as cell growth at 1 uM after 48 hrs by sulforhodamine B assay; conditions: read-out: Activity
# SK-MEL-28 = assay: Cytotoxicity against human SK-MEL-28 cells assessed as cell growth at 100 uM after 48 hrs by sulforhodamine B assay; conditions: SK-MEL-28, 48 h, read-out: Activity
# M14 = assay: Cytotoxicity against human M14 cells assessed as cell growth at 0.1 uM after 48 hrs by sulforhodamine B assay; conditions: M14, 48 h, read-out: Activity
# HCC 2998 = assay: Cytotoxicity against human HCC2998 cells assessed as cell growth at 0.01 uM after 48 hrs by sulforhodamine B assay; conditions: HCC 2998, 48 h, read-out: Activity; summary of the method: as §1
Structure (SMILES),growth at 0.01 µM (HCT-15) [%],growth at 1 µM (BT-549) [%],growth at 0.01 µM (Malme-3M [1]) [%],growth at 10 µM (NCI-H23) [%],growth at 100 µM (SK-MEL-2 [2]) [%],growth at 0.1 µM (OVCAR-4 [3]) [%],growth at 100 µM (KM12 [4]) [%],growth at 10 µM (UACC-257) [%],growth at 1 µM (NCI-H522 [5]) [%],growth at 10 µM (HL-60(TB)) [%],growth at 1 µM (SK-MEL-2 [6]) [%],growth at 10 µM (HT-29) [%],growth at 1 µM (SNB-75 [7]) [%],GI50 (NCI-H522 [8]) [nM],TGI (NCI-H522 [8]) [nM],growth at 0.1 µM (NCI-H522 [9]) [%],GI50 (SW-620) [nM],TGI (SW-620) [nM],CC50 (SW-620) [nM],growth at 1 µM (KM12 [10]) [%],further results
Cc1ccc2nc(Nc3c(C)cccc3C)sc2c1,95,63,102,58,53,89,48,70,38,30,67,10,52,552,> 100000,85,949,> 100000,> 100000,55,CC50 (NCI-H522 [8]; read-out: LC50 (the source's name)): > 100000 nM; growth at 0.1 µM (NCI-H460): 103%; GI50 (ACHN): 76600 nM; TGI (ACHN): > 100000 nM; CC50 (ACHN): > 100000 nM; growth at 0.01 µM (LOX IMVI): 94%; growth at 10 µM (OVCAR-4 [11]): 55%; growth at 0.01 µM (SNB-75 [12]): 80%; growth at 1 µM (TK-10): 82%; growth at 1 µM (Malme-3M [13]): 57%; growth at 100 µM (SK-MEL-28): 55%; growth at 0.1 µM (M14): 104%; growth at 0.01 µM (HCC 2998): 97%
Clc1cccc(Cl)c1Nc1nc2cccc(Cl)c2s1,93,79,101,-71,-44,83,-98,-71,51,-47,71,-71,46,1020,2610,86,1320,2780,5860,62,growth at 0.1 µM (NCI-H460): 96%; GI50 (ACHN): 1150 nM; TGI (ACHN): 2380 nM; CC50 (ACHN): 4920 nM; growth at 0.01 µM (LOX IMVI): 94%; growth at 10 µM (OVCAR-4 [11]): -90%; growth at 0.01 µM (SNB-75 [12]): 82%; growth at 1 µM (TK-10): 59%; growth at 1 µM (Malme-3M [13]): 52%; growth at 100 µM (SK-MEL-28): -69%; growth at 0.1 µM (M14): 101%; growth at 0.01 µM (HCC 2998): 92%
